A selection: hits, their analogues and other compounds. The true share with any hit is near 2.7%.
MC4R antag cAMP: human MC4R antagonism in cAMP assay. inhibition, % at 6.5 µM. MC4R-expressing cells, MTII-stimulated cAMP, LANCE TR-FRET. hit rate 0.48% among 360,000. P32245;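 active = inhibition above its plate's cutoff, the mean of tested wells on that plate plus 3 SD, cut at about 29% in these data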
Target sequence (P32245 whole entry, looked up): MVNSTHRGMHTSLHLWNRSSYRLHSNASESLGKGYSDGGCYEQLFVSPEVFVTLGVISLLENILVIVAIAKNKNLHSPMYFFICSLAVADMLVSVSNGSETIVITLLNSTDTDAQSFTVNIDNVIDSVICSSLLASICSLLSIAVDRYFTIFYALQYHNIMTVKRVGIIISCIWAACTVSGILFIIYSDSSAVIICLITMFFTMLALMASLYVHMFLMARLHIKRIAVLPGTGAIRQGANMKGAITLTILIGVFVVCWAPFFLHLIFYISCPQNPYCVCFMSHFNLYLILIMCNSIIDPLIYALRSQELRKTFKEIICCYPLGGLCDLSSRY
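material = U2OS cells stably expressing human melanocortin 4 receptor (MC4R) | also added = Melanotan II challenge | dosing = single nominal compound dose of 6.5 µM | detection = TR-FRET with Eu-cAMP and labeled anti-cAMP, 671 nm | replication = singlicate | timing = compound 30 min, challenge 1 h, detection 1 h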
NR2E3 ag-1: activates human photoreceptor nuclear receptor NR2E3; Q9Y5X4; GST-NR2E3/biotin-RetCOR TR-FRET, 1536-well; inhibition of corepressor binding, % at 4.78 µM; hit rate 0.12% among 320,000; AID 2300;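 active = percent inhibition above the cutoff of mean plus 3 SD of all tested compounds, set per screening campaign, cut at about 20% in these data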
Target sequence (Q9Y5X4 whole entry, looked up): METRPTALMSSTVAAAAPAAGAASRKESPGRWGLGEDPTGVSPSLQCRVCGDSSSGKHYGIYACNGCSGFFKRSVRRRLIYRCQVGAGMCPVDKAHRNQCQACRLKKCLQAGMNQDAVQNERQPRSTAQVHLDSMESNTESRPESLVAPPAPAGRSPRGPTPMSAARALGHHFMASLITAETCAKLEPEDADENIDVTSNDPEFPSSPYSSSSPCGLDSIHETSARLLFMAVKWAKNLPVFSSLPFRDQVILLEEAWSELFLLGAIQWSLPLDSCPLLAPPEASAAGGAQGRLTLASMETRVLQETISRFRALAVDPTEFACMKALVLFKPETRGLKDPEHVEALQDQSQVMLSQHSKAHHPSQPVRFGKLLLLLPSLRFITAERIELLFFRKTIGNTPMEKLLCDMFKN
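Test system: GST-NR2E3 and biotin-RetCOR proteins | Quantity: 1.35 nM GST-tagged NR2E3 final | Medium: Tris pH 7.5 | Also added: 7 nM biotin-RetCOR | Dosing: Compound at 4.8 µM, single dose | Timing: 5 h at 4 °C | Detection: Time-resolved FRET | Read-out basis: Percent inhibition | Benchmarks: Biotin wells as high control, 0.6% DMSO wells as low control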
Rev-erbA mod: Rev-erb alpha (human) modulation; P20393; Rev-erbα–FITC-DNA binding, fluorescence polarization, 90 min; activity, % at 10 µM; hit rate 0.79% among 370,000;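 active = activity above about 14%, limit read from the data; passing the limit was not always enough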
MC4R barr agon: human MC4R agonism via beta-arrestin | activation, % at 8.9 µM | P32245 | U2OS MC4R beta-arrestin complementation, luminescence; percent of melanotan II response, DMSO zero | hit rate 0.98% among 360,000;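 active = activation above a per-plate cutoff, the mean activation of sample wells on that plate plus 3 SD, cut at about 8% in these data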
PG9 Ab binder: PG9 antibody binding by small molecule; TR-FRET gp120-PG9 antibody binding; inhibition, % at 6.7 µM; hit rate 0.43% among 360,000; in the data active = inhibition above about 8.5%
NR2E3 ag-2: activates human NR2E3 receptor | Q9Y5X4 | CHO-S Gal4-NCOR/VP16-NR2E3 two-hybrid, luciferase | inhibition of corepressor binding, % at 3.98 µM | hit rate 0.35% among 360,000;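 active = inhibition above the mean of all tested compounds plus 3 SD, cut at about 70% in these data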;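 note: higher means lower luciferase signal from less NR2E3 corepressor binding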
U2OS cAMP counter: U2OS forskolin cAMP inhibition counter-screen | shares compounds with MC4R antag cAMP | parental U2OS, LANCE TR-FRET | inhibition, % at 6.5 µM | hit rate 26% among 1,600;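 active = mean inhibition over triplicates above the low-control well mean plus 3 SD, set per campaign, cut at about 13% in these data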;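 note: signal is single emission at 671 nm which falls as cellular cAMP rises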
MC4R cAMP antag: human MC4R cAMP antagonism confirmation | inhibition, % at 6.5 µM | shares compounds with MC4R antag cAMP | AID 602195 | MC4R-expressing cells, MTII-stimulated cAMP, TR-FRET | hit rate 27% among 1,600; in the data active = inhibition above about 29%
MC4R barr ag: human MC4R beta-arrestin agonism confirmation | hit rate 31% among 2,400 | U2OS MC4R beta-arrestin recruitment, luminescence; scaled DMSO 0%, Melanotan II 100% | AID 602192 | shares compounds with MC4R barr agon | activation, % at 8.9 µM;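 active = mean activation across replicates above the hit cutoff set in the earlier primary screen, cut at about 8% in these data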
MOR-DOR barr ag: counter-screen for MC4R agonists: agonists of mu-delta opioid heterodimer. shares compounds with MC4R barr agon. U2OS PathHunter beta-arrestin, beta-gal luminescence; percent of deltorphin B response, DMSO zero. activation, % at 9.2 µM. hit rate 5.8% among 2,400. AID 602194;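 active = mean activation across replicates exceeds the hit threshold derived in the earlier primary screen, cut at about 18% in these data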
PG9 bind confirm: confirmation of small molecules binding HIV-1 gp120 antibody PG9 | hit rate 90% among 1,500 | shares compounds with PG9 Ab binder | TR-FRET PG9 antibody binding, biochemical | inhibition, % at 6.7 µM; in the data active = inhibition above about 9%
PGV04 Ab binding: PGV04 control antibody binding, counter-screen | inhibition, % at 6.7 µM | hit rate 95% among 1,500 | TR-FRET PGV04 antibody-gp120 binding, biochemical | shares compounds with PG9 Ab binder; in the data active = inhibition above about 9.5%
NR1D1 mod conf: Rev-erb alpha (human) modulation, hit confirmation. Rev-erb alpha FITC-DNA binding, fluorescence polarization, 90 min. shares compounds with Rev-erbA mod. AID 1259319. activation, % at 25 µM. hit rate 61% among 3,000;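 active = activation at or above a set limit, or at least 3 SD above the negative control mean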
Of the large screens only hits and unclear results are named; the others gave an inactive call (follow-up assays come after a bar, where shown).

COc1ccc([C@@H]2CC=C(C(=O)O)[C@H](c3cccc(Cl)c3)N2S(=O)(=O)c2ccc(Cl)cc2)cc1	none
CC1=NOC(=O)/C1=C\c1ccc(-c2ccccc2Br)o1	MC4R antag cAMP 62, PG9 Ab binder 14 (no result: NR2E3 ag-1) | U2OS cAMP counter inactive | MC4R cAMP antag inactive | PG9 bind confirm 30 | PGV04 Ab binding 54
Cc1ccc(N=Nc2ccc(O)c3ncccc23)cc1	MC4R barr agon 11 | MC4R barr ag inactive | MOR-DOR barr ag inactive
Cc1ccc(/C=C/C(=O)Nc2cc(C)on2)cc1	MC4R barr agon 19 | MC4R barr ag inactive | MOR-DOR barr ag inactive
C=CCn1c(COc2cc(C)ccc2C(C)C)nnc1SCC(=O)c1c(N)n(C)c(=O)n(C)c1=O	MC4R barr agon 9.7 | MC4R barr ag inactive | MOR-DOR barr ag inactive
Cn1ccc2c(-c3ccc4[nH]ccc4c3)cc3c(c21)C1CCC3O1 (centres undefined)	none (no result: MC4R antag cAMP, NR2E3 ag-1, MC4R barr agon)
CC(C)Cn1c(=S)[nH]c2cc(C(=O)NCc3ccccc3F)ccc2c1=O	MC4R barr agon 14 | MC4R barr ag inactive | MOR-DOR barr ag inactive
Cc1ccc(NC(=O)OCc2cn(-c3ccc(Cl)cc3)nn2)cc1	none
c1ccc(COC2CCCN(Cc3nc(Cc4ccccc4)no3)C2)cc1 (centres undefined)	MC4R barr agon 9.9 | MC4R barr ag inactive | MOR-DOR barr ag inactive
CCC(C)c1ccc(NC(=S)NC2CCN(Cc3ccccc3)CC2)cc1 (centres undefined)	MC4R barr agon 15 | MC4R barr ag 22 | MOR-DOR barr ag inactive
Nc1c(C(=O)Nc2ccccc2F)sc2nc(Cc3ccccc3)cc(C(F)(F)F)c12	MC4R antag cAMP 111, Rev-erbA mod 108 | U2OS cAMP counter inactive | MC4R cAMP antag inactive | NR1D1 mod conf 81
O=C(O)Cn1cnc2c(OCc3ccccc3)ncnc21	none (no result: NR2E3 ag-1)
S=c1[nH]ncn2c1cc1oc3ccccc3c12	MC4R antag cAMP 34, Rev-erbA mod 34 | U2OS cAMP counter 22 | MC4R cAMP antag 41 | NR1D1 mod conf 20
COc1ccc(NS(=O)(=O)c2cccc(C(=O)N3CCCCCC3)c2)cc1	none
COc1ccc2c(-c3ccccc3)cc(SCC(=O)N(C)C)nc2c1	none
Cc1ccc(C)c(NC(=O)CN(C)C(=O)c2cc3ccccc3o2)c1	none
Cc1sc2ncnc(Sc3ccccc3C(=O)O)c2c1C	MC4R antag cAMP 97, PG9 Ab binder 31 | U2OS cAMP counter 50 | MC4R cAMP antag 87 | PG9 bind confirm 37 | PGV04 Ab binding 46
COc1ccc(-c2cc(C(=O)Nc3ccc(Br)cc3)no2)cc1	MC4R antag cAMP 29, Rev-erbA mod 35 | U2OS cAMP counter inactive | MC4R cAMP antag inactive | NR1D1 mod conf inactive
Cc1cccc(COc2ccc(/C=N/NC(=O)c3nnn(-c4nonc4N)c3CN3CCCCC3)cc2)c1	none
COc1ccc(-c2csc(NC(=O)c3ccc(N4C(=O)CCC4=O)cc3)n2)cc1	MC4R antag cAMP 50, Rev-erbA mod 27, PG9 Ab binder 29 | U2OS cAMP counter 25 | MC4R cAMP antag 42 | PG9 bind confirm 28 | PGV04 Ab binding 50 | NR1D1 mod conf inactive
Cc1cc2oc(C(=O)Nc3ccc(S(=O)(=O)Nc4nccs4)cc3)cc(=O)c2cc1Cl	MC4R barr agon 9.7 | MC4R barr ag inactive | MOR-DOR barr ag inactive
COC(=O)c1sc(NC(=O)c2ccco2)c(C#N)c1C	none
CC(C)Cc1ccc(-c2cc3nc(NCCc4ccc(S(N)(=O)=O)cc4)ccn3n2)cc1	MC4R antag cAMP 29, Rev-erbA mod 35 (no result: NR2E3 ag-1) | U2OS cAMP counter inactive | MC4R cAMP antag inactive | NR1D1 mod conf 24
N#CC(c1ccc(F)cc1)c1ccc(C(=O)c2ccc(F)cc2)cc1 (centres undefined)	none
Cc1cc(C)nc(N/N=C/C2=C(N3CCOCC3)C(=C\c3ccc(Cl)cc3)/CC2)n1	none
CC(=O)Nc1c(C(=O)c2ccc(F)cc2)oc2ccccc12	none
Cc1ccc(C)c(N(C(=O)c2csnn2)C(C(=O)NC2CCCC2)c2ccncc2)c1 (centres undefined)	none
CCCCCNc1nc(-c2ccccc2)cs1	none (no result: MC4R antag cAMP, Rev-erbA mod, MC4R barr agon, PG9 Ab binder, NR2E3 ag-2)
Cc1ccccc1OCC(=O)Nc1sc(C(=O)Nc2cccc(C)c2C)c(C)c1C#N	MC4R antag cAMP 105, Rev-erbA mod 54 (no result: PG9 Ab binder) | U2OS cAMP counter inactive | MC4R cAMP antag inactive | NR1D1 mod conf 23
C=C(C)c1ccc(C(C)(C)NC(=O)N(Cc2ccccc2)Cc2ccco2)cc1	MC4R barr agon 17 | MC4R barr ag inactive | MOR-DOR barr ag inactive
CC1CN(c2ccc([N+](=O)[O-])c(NCCOc3ccc(Cl)cc3)c2)CC(C)N1 (centres undefined)	none (no result: NR2E3 ag-1)
COc1ccc(-c2cc(C(=O)Nc3cc(C)on3)no2)cc1OC	MC4R antag cAMP 31, Rev-erbA mod 36 | U2OS cAMP counter inactive | MC4R cAMP antag inactive | NR1D1 mod conf 29
CCOC(=O)c1c(-c2ccc(F)cc2)csc1NC(=O)CN1C(=O)NC2(CCCCC2C)C1=O (centres undefined)	MC4R antag cAMP 32, Rev-erbA mod 21 | U2OS cAMP counter inactive | MC4R cAMP antag inactive | NR1D1 mod conf inactive
COc1ccc(NC(=O)CC2C(=O)N(Cc3ccccc3)C(=S)N2CCN2CCOCC2)cc1 (centres undefined)	none
O=C(Nc1nc(-c2cccs2)c(-c2ccccc2)s1)c1ccco1	none
CSc1sc(C(=O)O)c2c1C(=O)CCC2	none
O=C1CCc2cc(S(=O)(=O)N3CCN(c4ccc(F)cc4)CC3)cc3c2N1CC3	MC4R barr agon 13 | MC4R barr ag inactive | MOR-DOR barr ag inactive
